Laboratory results reported in ChEMBL document CHEMBL4257446, “Synthesis and biological evaluation of chalcone-linked pyrazolo[1,5-a]pyrimidines as potential anticancer agents” (Medchemcomm, 2017).
The source made the active and inactive calls. The calls are words filed in the database; no cut-off is given here.

What was measured:
A549 [1] = assay: Antiproliferative activity against human A549 cells after 24 hrs by MTT assay; format: functional, cell-based; details: A549, 24 h
Method in brief: (§1)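 Cells exposed to a range of compound concentrations; viability read by MTT assay. IC50 (concentration giving 50% growth inhibition) calculated and reported as mean ± S.D. of three independent experiments, each run in triplicate.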

DU-145 = assay: Antiproliferative activity against human DU145 cells after 24 hrs by MTT assay; format: functional, cell-based; details: DU-145, 24 h; method in brief: as §1
HEK293 [2] = assay: Antiproliferative activity against HEK293 cells after 24 hrs by MTT assay; format: cell-based; details: Homo sapiens, HEK293, 24 h
MDA-MB-231 = assay: Antiproliferative activity against human MDA-MB-231 cells after 24 hrs by MTT assay; format: functional, cell-based; details: MDA-MB-231, 24 h; method in brief: as §1
HEK293 [3] = assay: Induction of apoptosis in HEK293 cells assessed as effect on p53 levels after 24 hrs by Western blot analysis; format: cell-based; details: human, hek293, 24 h
A549 [4] = assay: Induction of apoptosis in human A549 cells assessed as decrease in Bcl2 levels at 2 uM after 24 hrs by Western blot analysis; format: functional, cell-based
Method in brief: (§2)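 A549 cells given 2 μM final concentration for 24 h. Total lysate probed by western blot for apoptosis-related proteins (Bax, p53, p21, caspase-3, Bcl2). Erlotinib served as positive control and untreated cells as negative control.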

A549 [5] = assay: Decrease in STAT3 protein expression in human A549 cells in STAT3 levels at 2 uM after 24 hrs by Western blot analysis; format: functional, cell-based
Method in brief: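 A549 cells exposed at 2 μM final concentration and collected 24 h later. Total protein lysate extracted and immunoblotted with antibodies against the EGFR/STAT3 pathway proteins. Erlotinib-treated cells were the positive control and untreated cells the negative control.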

A549 [6] = assay: Cell cycle arrest in human A549 cells assessed as accumulation of cells at G2/M phase at 2 uM after 24 hrs by propidium iodide staining-based flow cytometric analysis (reference value: 20.4%); format: functional
A549 [7] = assay: Induction of apoptosis in human A549 cells assessed as increase in p21 levels at 2 uM after 24 hrs by Western blot analysis; format: functional, cell-based; method in brief: as §2
HEK293 [8] = assay: Induction of apoptosis in HEK293 cells assessed as effect on p21 levels after 24 hrs by Western blot analysis; format: cell-based; details: human, hek293, 24 h
HEK293 [9] = assay: Induction of apoptosis in HEK293 cells assessed as effect on Bcl2 levels after 24 hrs by Western blot analysis; format: cell-based; details: human, hek293, 24 h
HEK293 [10] = assay: Induction of apoptosis in HEK293 cells assessed as effect on Bax levels after 24 hrs by Western blot analysis; format: cell-based; details: human, hek293, 24 h
HEK293 [11] = assay: Cell cycle arrest in HEK293 cells after 24 hrs by propidium iodide staining-based flow cytometric analysis; details: human, hek293, 24 h
A549 [12] = assay: Induction of apoptosis in human A549 cells assessed as increase in p53 levels at 2 uM after 24 hrs by Western blot analysis; format: functional, cell-based; method in brief: as §2
A549 [13] = assay: Induction of apoptosis in human A549 cells assessed as increase in Bax levels at 2 uM after 24 hrs by Western blot analysis; format: functional, cell-based; method in brief: as §2
A549 [14] = assay: Induction of apoptosis in human A549 cells assessed as decrease in pro-caspase-9 levels at 2 uM after 24 hrs by Western blot analysis; format: functional, cell-based

Row | SMILES | IC50 (A549 [1]) [µM] | IC50 (DU-145) [µM] | IC50 (MDA-MB-231) [µM] | IC50 (HEK293 [2]) [µM] | further results
1 | COc1cc(/C=C/C(=O)c2cc(-c3cc(OC)c(OC)c(OC)c3)n3nc(-c4ccccc4)cc3n2)cc(OC)c1OC | 25.9 | 17.9 | 18.4 | 41 | 
2 | COc1ccc(-c2cc(/C=C/C(=O)c3ccc(C)cc3)nc3cc(-c4ccccc4)nn23)cc1OC | 17.2 | 26.8 | 19.8 | 62.6 | 
3 | COc1ccc(/C=C/C(=O)c2cc(-c3ccc(OC)c(OC)c3)n3nc(-c4ccccc4)cc3n2)cc1 | 19.3 | 14.9 | 22 | 50.7 | 
4 | COc1ccc(-c2cc(C(=O)/C=C/c3cc(OC)c(OC)c(OC)c3)nc3cc(-c4ccccc4)nn23)cc1OC | 15.4 | 14.7 | 16.7 | 46.8 | 
5 | COc1cc(C(=O)/C=C/c2cc(-c3cc(OC)c(OC)c(OC)c3)n3nc(-c4ccccc4)cc3n2)cc(OC)c1OC | 20.5 | 34.9 | 24.3 | ≥ 100 | 
6 | COc1cc(-c2cc(C(=O)/C=C/c3ccc(C)cc3)nc3cc(-c4ccccc4)nn23)cc(OC)c1OC | 20 | 21.9 | 18.6 | 56.1 | 
7 | COc1cc(-c2cc(/C=C/C(=O)c3ccccc3)nc3cc(-c4ccccc4)nn23)cc(OC)c1OC | 18.2 | 34.3 | 15.8 | ≥ 100 | 
8 | COc1ccc(/C=C/C(=O)c2cc(-c3cc(OC)c(OC)c(OC)c3)n3nc(-c4ccccc4)cc3n2)cc1 | 21.2 | 16.9 | 16.5 | 46.6 | 
9 | COc1cc(-c2cc(/C=C/C(=O)c3ccc(Cl)cc3)nc3cc(-c4ccccc4)nn23)cc(OC)c1OC | 15.5 | 29.3 | 32.5 | ≥ 100 | 
10 | COc1ccc(-c2cc(C(=O)/C=C/c3ccc(Cl)cc3)nc3cc(-c4ccccc4)nn23)cc1OC | 22 | 22.4 | 23.7 | 39.1 | 
11 | COc1ccc(-c2cc(/C=C/C(=O)c3ccc(Cl)cc3)nc3cc(-c4ccccc4)nn23)cc1OC | 15.4 | 21.3 | 17.1 | 44.1 | 
12 | COc1ccc(-c2cc(C(=O)/C=C/c3ccccc3)nc3cc(-c4ccccc4)nn23)cc1OC | 18.6 | 15.6 | 23.3 | 64.1 | 
13 | COc1cc(-c2cc(/C=C/C(=O)c3ccc(C)cc3)nc3cc(-c4ccccc4)nn23)cc(OC)c1OC | 19.4 | 27.1 | 23.9 | 50.4 | 
14 | COc1ccc(-c2cc(C(=O)/C=C/c3ccc(C)cc3)nc3cc(-c4ccccc4)nn23)cc1OC | 22.2 | 19.5 | 22.6 | 57.4 | 
15 | COc1ccc(C(=O)/C=C/c2cc(-c3ccc(OC)c(OC)c3)n3nc(-c4ccccc4)cc3n2)cc1 | 11.9 | 14.6 | 13.9 | 40 | 
16 | COc1ccc(/C=C/C(=O)c2cc(-c3cc(OC)c(OC)c(OC)c3)n3nc(-c4ccccc4)cc3n2)cc1OC | 20.5 | 15.3 | 14.2 | 41 | 
17 | COc1cc(-c2cc(C(=O)/C=C/c3ccccc3)nc3cc(-c4ccccc4)nn23)cc(OC)c1OC | 18 | 16.3 | 19.2 | 44.8 | 
18 | COc1cc(-c2cc(C(=O)/C=C/c3ccc(Cl)cc3)nc3cc(-c4ccccc4)nn23)cc(OC)c1OC | 23.8 | 19.5 | 21.6 | 53.9 | 
19 | COc1ccc(C(=O)/C=C/c2cc(-c3cc(OC)c(OC)c(OC)c3)n3nc(-c4ccccc4)cc3n2)cc1 | 14.6 | 25.2 | 13.2 | 79.8 | 
20 | COc1ccc(C(=O)/C=C/c2cc(-c3cc(OC)c(OC)c(OC)c3)n3nc(-c4ccccc4)cc3n2)cc1OC | 17.8 | 29.9 | 18.3 | 81.7 | 

The next molecules have a lower IC50 (A549 [1]) than those just listed; values first:

Row | IC50 (A549 [1]) [µM] | IC50 (DU-145) [µM] | IC50 (MDA-MB-231) [µM] | SMILES | IC50 (HEK293 [2]) [µM] | further results
21 | 10.6 | 15.4 | 13.5 | COc1cc(-c2cc(/C=C/C(=O)c3ccc(C)c(C)c3)nc3cc(-c4ccccc4)nn23)cc(OC)c1OC | 72.5 | 
22 | 3.9 | 7.2 | 2.6 | COc1ccc(C(=O)/C=C/c2cc(-c3ccc(OC)c(OC)c3)n3nc(-c4ccccc4)cc3n2)cc1OC | 32.5 | Activity (HEK293 [3]): Non-Toxic; Activity (A549 [4]): Active; Activity (A549 [5]): Active; Activity (A549 [6]): 29.5%; Activity (A549 [7]): Active; Activity (HEK293 [8]): Non-Toxic; Activity (HEK293 [9]): Non-Toxic; Activity (HEK293 [10]): Non-Toxic; Activity (HEK293 [11]): Non-Toxic; Activity (A549 [12]): Active; Activity (A549 [13]): Active; Activity (A549 [14]): Active
23 | 7.2 | 8.3 | 4.7 | COc1ccc(-c2cc(/C=C/C(=O)c3cc(OC)c(OC)c(OC)c3)nc3cc(-c4ccccc4)nn23)cc1OC | 35 | Activity (HEK293 [3]): Non-Toxic; Activity (A549 [4]): Active; Activity (A549 [5]): Active; Activity (A549 [6]): 33.11%; Activity (A549 [7]): Active; Activity (HEK293 [8]): Non-Toxic; Activity (HEK293 [9]): Non-Toxic; Activity (HEK293 [10]): Non-Toxic; Activity (HEK293 [11]): Non-Toxic; Activity (A549 [12]): Active; Activity (A549 [13]): Active; Activity (A549 [14]): Active
24 | 9.3 | 12.1 | 11.5 | COc1ccc(-c2cc(/C=C/C(=O)c3ccc(C)c(C)c3)nc3cc(-c4ccccc4)nn23)cc1OC | 46.2 | 
25 | 7.4 | 16.4 | 8.7 | COc1ccc(-c2cc(/C=C/C(=O)c3ccc(OC)c(OC)c3)nc3cc(-c4ccccc4)nn23)cc1 | 48.5 | 
26 | 10.7 | 10 | 11.8 | COc1ccc(-c2cc(/C=C/C(=O)c3ccccc3)nc3cc(-c4ccccc4)nn23)cc1OC | 51.2 | 
27 | 10.4 | 18.4 | 14.7 | C#Cc1cccc(Nc2ncnc3cc(OCCOC)c(OCCOC)cc23)c1 [ERLOTINIB] | 30.3 | Activity (A549 [5]): inactive; Activity (A549 [6]): 24.5%; Activity (HEK293 [11]): Non-Toxic
28 | 2.9 | 8.5 | 6.3 | COc1ccc(C(=O)/C=C/c2cc(-c3ccc(OC)cc3)n3nc(-c4ccccc4)cc3n2)cc1 | 36.1 | Activity (HEK293 [3]): Non-Toxic; Activity (A549 [4]): Active; Activity (A549 [5]): Active; Activity (A549 [6]): 29.6%; Activity (A549 [7]): Active; Activity (HEK293 [8]): Non-Toxic; Activity (HEK293 [9]): Non-Toxic; Activity (HEK293 [10]): Non-Toxic; Activity (HEK293 [11]): Non-Toxic; Activity (A549 [12]): Active; Activity (A549 [13]): Active; Activity (A549 [14]): Active
29 | 8.6 | 13.7 | 9.9 | COc1ccc(-c2cc(/C=C/C(=O)c3ccccc3)nc3cc(-c4ccccc4)nn23)cc1 | 53.2 | 
